Results filed as inconclusive are left out. Calls of active or inactive are those of the source.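 Rule for the calls, unless noted: active = viability increase at or above a cutoff of the median across tested compounds plus 3 SD (cut at about 8.5% in these data, passing the limit was not always enough); inconclusive = some gains above the cutoff, reason not given; inactive = the rest.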
Key:
[1] = OD615 S. cerevisiae growth inhibition, permissive medium, pilot counter-assay, permissive growth control for S. cerevisiae lifespan shortening project (AID 705;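 active = growth inhibition above 25% in both replicates, a cutoff set 3 SD above the mean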); conditions: OD615, 24 h, at 10 µM, hits give high values
Outline: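 assay system = Saccharomyces cerevisiae strain carrying genetically modified DeaD replicative-lifespan system | technique = absorbance (optical density) at 615 nm | buffer or medium = permissive raffinose/galactose medium | timing = cells pre-grown 4 h, then 24 h compound exposure, 30 °C humidified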

[2] = Restrictive medium S. cerevisiae growth inhibition, OD615, pilot screen of yeast lifespan reduction project, restrictive growth control (AID 706;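 active = growth inhibition above a set limit, 3 SD over mean compound inhibition, in both replicates, cut at about 43% in these data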;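 note: modified DeaD lifespan yeast strain shifted to restrictive glucose medium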); conditions: OD615, 48 h, at 10 µM, hits give high values
Outline: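 System: modified S. cerevisiae. Buffer or medium: CSMM-D glucose medium. Incubation: 4 h pre-growth plus 48 h compound exposure, 30 °C. Detection: absorbance (optical density) measured at 615 nm.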

[3] = viability gain of MRP-1-high H69AR cells under doxorubicin, pilot screen, MRP-1 activator project, CellTiter-Glo, duplicate (AID 807); conditions: H69AR viability with doxorubicin, CellTiter-Glo luminescence; at 10 µM; hits give high values;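 note: compound pretreatment 18-22 h then 72 h combined with doxorubicin; 0% = doxorubicin alone and 100% = vehicle without doxorubicin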
[4] = growth suppression of beta-catenin knockout HCT116, pilot screen, human colon tumor cells (AID 823;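 active = cell viability at or below a set limit in both duplicate runs, the limit being the all-compound median minus 4 SD, cut at about 23% in these data, passing the limit was not always enough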;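 note: 0% = wells killed by 20 µM Hyamine and 100% = untreated DMSO cell wells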); conditions: CellTiter-Glo, 60 h, at 10 µM, hits give low values
[5] = growth suppression of PTEN-deleted HCT116, pilot screen, cell-based, HCT116 clonal line, CellTiter-Glo (AID 824;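 active = viability at or below 27.92% in each of two runs, the all-compound median minus 4 SD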;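 note: 0% = 20 µM Hyamine control and 100% = vehicle cell control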); conditions: 60 h, at 10 µM, hits give low values
[6] = inhibitors of the yeast RAM network, pilot screen, dse1pr::URA3 reporter, 5-FOA selection (AID 869;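 active = inhibition over a set limit, the all-compound mean plus 3 SD, in both replicate runs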;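 note: 0% = DMSO wells with no growth and 100% = 10 µM 1-NA-PP1 with full growth; RAM network block rescues cells from 5-FOA so hits raise OD615 growth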); conditions: S. cerevisiae dse1pr::URA3 5-FOA growth, OD615, 2 d; at 10 µM; hits give high values; strain carries analog-sensitive mutant Cbk1 kinase
[7] = RAM signaling pathway blockade in yeast – S. cerevisiae, Pdr1DBD-CYC8 efflux-inhibited sensitized strain, primary screen (AID 1298;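 active = RAM network inhibition above 8.4% in each of two replicates, 3 SD over the compound average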;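 note: 0% = DMSO untreated cells without growth and 100% = 10 µM 1-NA-PP1 full growth; higher means more yeast growth rescued from 5-FOA killing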); conditions: S. cerevisiae cbk1-as DSE1-URA3 strain, 5-FOA growth OD615, 2 d; at 50 µM; hits give high values

Cc1cc(NCc2ccc3c(c2)OCO3)n2nc(C)nc2n1
inactive: growth inhibition [1] -16.8% | growth inhibition [2] -2% | viability increase [3] -0.9% | viability [4] 94.4% | viability [5] 87.5% | inhibition [6] 0.44% | RAM network inhibition [7] -0.15%

CCOc1ccc(-c2cc(CCCC(=O)NCc3cccnc3)no2)cc1
inactive: growth inhibition [1] 0.205% | growth inhibition [2] 12.9% | viability increase [3] -3.69% | viability [4] 82.2% | viability [5] 92.9% | inhibition [6] 0.54% | RAM network inhibition [7] 2.74%

Cc1ccc(-c2nc(CS(=O)CC(=O)NCCC(C)C)c(C)o2)cc1 (configuration not stated)
inactive: growth inhibition [1] -6.7% | growth inhibition [2] -1.91% | viability increase [3] -0.71% | viability [4] 92.2% | viability [5] 95.8% | inhibition [6] 1.14% | RAM network inhibition [7] 3.42%

COC(=O)c1ccccc1NC(=O)c1c(O)c2c([nH]c1=O)CCCC2
inactive: growth inhibition [1] -23.1% | growth inhibition [2] -12.7% | viability increase [3] -5.62% | viability [4] 88.3% | viability [5] 93% | inhibition [6] 1.71% | RAM network inhibition [7] 1.65%

Cc1ccc2oc(=O)c3cnn(CC(=O)NC4CCCCC4C)c3c2c1 (configuration not stated)
inactive: growth inhibition [1] -14% | growth inhibition [2] -9.46% | viability increase [3] -2.9% | viability [4] 95.1% | viability [5] 84.1% | inhibition [6] 1.73% | RAM network inhibition [7] 0.7%

O=C(O)c1cccc(CN2C(=O)CSC2=O)c1
inactive: growth inhibition [1] -9.39% | growth inhibition [2] -12.3% | viability increase [3] -0.3% | viability [4] 95.7% | viability [5] 97.5% | inhibition [6] 0.91% | RAM network inhibition [7] 1.41%

COc1cc(C(=O)Nc2cc(C)c(OCC(=O)N3CCOCC3)c(C)c2)cc(OC)c1OC
inactive: growth inhibition [1] -2.29% | growth inhibition [2] 1.77% | viability increase [3] -2.98% | viability [4] 88.8% | viability [5] 90.4% | inhibition [6] 1.64% | RAM network inhibition [7] 4.86%

CC(=O)c1ccc(N2CCN(C(=O)c3cc4c(=O)n(C)c5ccccc5c4n3C)CC2)cc1
inactive: growth inhibition [1] -6.79% | growth inhibition [2] -16.3% | viability increase [3] -3.01% | viability [4] 96.5% | viability [5] 88.5% | inhibition [6] 1.98% | RAM network inhibition [7] 2.91%

Cc1ccc(S(=O)(=O)N2CCCC2C(=O)Nc2nc3ccccc3s2)cc1 (configuration not stated)
inactive: growth inhibition [1] -4.55% | growth inhibition [2] -5.41% | viability increase [3] -3.97% | viability [4] 79.7% | viability [5] 80.7% | inhibition [6] 2.12% | RAM network inhibition [7] 4.05%

COc1ccc(C(=O)c2c[nH]c3ccccc23)cc1
inactive: growth inhibition [1] -4.92% | growth inhibition [2] 2.61% | viability increase [3] -1.32% | viability [4] 101% | viability [5] 96.4% | inhibition [6] 0.695% | RAM network inhibition [7] -1.45%

CCCCOC(=O)c1ccc(NS(=O)(=O)c2cc(-c3nnnn3CC)ccc2OC)cc1
inactive: growth inhibition [1] 3.03% | growth inhibition [2] 2.27% | viability increase [3] -2.06% | viability [4] 91.5% | viability [5] 98% | inhibition [6] 0.93% | RAM network inhibition [7] 4.7%

COc1ccc(C)cc1NC(=O)CSc1nnc(-c2ccc(C)cc2)o1
inactive: growth inhibition [1] -8.71% | growth inhibition [2] 30.3% | viability increase [3] 1.15% | viability [4] 91.9% | viability [5] 86.8% | inhibition [6] 2.09% | RAM network inhibition [7] 5.49%

C=Cn1ccnc1P(=S)(c1ccc2c(c1)c1ccccc1n2CC)c1nccn1C=C
inactive: growth inhibition [1] -10.3% | growth inhibition [2] -21.9% | viability increase [3] -6.67% | inhibition [6] 3.5% | RAM network inhibition [7] 6.54%
active: viability [4] 16.2% | viability [5] 13.8%

CC(=O)c1cccc(NC(=O)c2cnn3ccccc23)c1
inactive: growth inhibition [1] -8.43% | growth inhibition [2] -17.2% | viability increase [3] -2.54% | viability [4] 95.5% | viability [5] 84.4% | inhibition [6] 1.73% | RAM network inhibition [7] 4.75%

c1cnc(N2CCSCC2)nc1
inactive: growth inhibition [1] 2.61% | growth inhibition [2] 2.42% | viability increase [3] -2.73% | viability [4] 104% | viability [5] 101% | inhibition [6] 0.69% | RAM network inhibition [7] 3.1%

CCC(=O)Nc1c2c(nn1-c1ccc(F)cc1)CS(=O)C2 (configuration not stated)
inactive: growth inhibition [1] -7.18% | growth inhibition [2] 1.07% | viability increase [3] 0.7% | viability [4] 99.2% | viability [5] 99.5% | inhibition [6] 0.265% | RAM network inhibition [7] 2.18%

Cc1cccn2c(=O)c3cc(C(=O)NCCCN4CCOCC4)n(C)c3nc12
inactive: growth inhibition [1] -4.96% | growth inhibition [2] -3.14% | viability increase [3] 0.44% | viability [4] 93.1% | viability [5] 93.1% | inhibition [6] 1.06% | RAM network inhibition [7] 0.37%

Cc1cc(S(=O)(=O)N2CCN(c3ccc(F)cc3)CC2)c(C)s1
inactive: growth inhibition [1] -13.9% | growth inhibition [2] -7.43% | viability increase [3] -3.11% | viability [4] 60.9% | viability [5] 60.3% | inhibition [6] 1.69% | RAM network inhibition [7] 9.84%

Cc1ccc(Nc2cc(C)nc3nc(C)nn23)cc1
inactive: growth inhibition [1] -3.6% | growth inhibition [2] -11.9% | viability increase [3] -3.16% | viability [4] 97.4% | viability [5] 95.7% | inhibition [6] 2.35% | RAM network inhibition [7] 3.26%

COc1ccccc1N1C(=O)N(C(C)=O)C2C1Nc1ccccc1N2C (configuration not stated)
inactive: growth inhibition [1] -2.22% | growth inhibition [2] -10% | viability increase [3] -5.51% | viability [4] 78.2% | viability [5] 86.5% | inhibition [6] 1.71% | RAM network inhibition [7] 4.65%

COc1ccc(OC)c(S(=O)(=O)Nc2ccc(OCC(=O)O)cc2)c1
inactive: growth inhibition [1] -9.87% | growth inhibition [2] -4.85% | viability increase [3] -0.45% | viability [4] 98.3% | viability [5] 91.1% | inhibition [6] 0.98% | RAM network inhibition [7] 2.71%
